Laboratory results published in ChEMBL document CHEMBL2158000 (Bioorg Med Chem Lett, 2012).
Blank lines part the entries; values can stand above or below the compound they belong to.

Legend:
[1] = molecular target: T1, Amine oxidase [flavin-containing] A (Homo sapiens, UniProt P21397); assay: Inhibition of human recombinant MAOA using kynuramine as substrate assessed as formation of 4-hydroxyquinoline after 20 mins by fluorescence spectrophotometry
T1 sequence (P21397 whole entry): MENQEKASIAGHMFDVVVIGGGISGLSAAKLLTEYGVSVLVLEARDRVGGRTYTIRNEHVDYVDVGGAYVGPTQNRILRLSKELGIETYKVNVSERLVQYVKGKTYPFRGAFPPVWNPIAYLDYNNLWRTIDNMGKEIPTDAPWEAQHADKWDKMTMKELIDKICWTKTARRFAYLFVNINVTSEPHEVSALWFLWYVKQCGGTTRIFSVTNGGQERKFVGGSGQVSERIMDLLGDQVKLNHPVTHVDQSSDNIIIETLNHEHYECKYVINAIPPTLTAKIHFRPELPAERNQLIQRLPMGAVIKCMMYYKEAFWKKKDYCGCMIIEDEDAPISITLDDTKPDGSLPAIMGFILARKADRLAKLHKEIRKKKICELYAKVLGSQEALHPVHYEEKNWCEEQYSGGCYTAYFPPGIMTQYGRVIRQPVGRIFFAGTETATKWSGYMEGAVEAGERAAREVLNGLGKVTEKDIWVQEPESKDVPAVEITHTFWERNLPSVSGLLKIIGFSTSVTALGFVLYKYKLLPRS

[2] = molecular target: T2, Amine oxidase [flavin-containing] B (Homo sapiens, UniProt P27338); assay: Inhibition of human recombinant MAOB using kynuramine as substrate assessed as formation of 4-hydroxyquinoline after 20 mins by fluorescence spectrophotometry
T2 sequence (P27338 whole entry): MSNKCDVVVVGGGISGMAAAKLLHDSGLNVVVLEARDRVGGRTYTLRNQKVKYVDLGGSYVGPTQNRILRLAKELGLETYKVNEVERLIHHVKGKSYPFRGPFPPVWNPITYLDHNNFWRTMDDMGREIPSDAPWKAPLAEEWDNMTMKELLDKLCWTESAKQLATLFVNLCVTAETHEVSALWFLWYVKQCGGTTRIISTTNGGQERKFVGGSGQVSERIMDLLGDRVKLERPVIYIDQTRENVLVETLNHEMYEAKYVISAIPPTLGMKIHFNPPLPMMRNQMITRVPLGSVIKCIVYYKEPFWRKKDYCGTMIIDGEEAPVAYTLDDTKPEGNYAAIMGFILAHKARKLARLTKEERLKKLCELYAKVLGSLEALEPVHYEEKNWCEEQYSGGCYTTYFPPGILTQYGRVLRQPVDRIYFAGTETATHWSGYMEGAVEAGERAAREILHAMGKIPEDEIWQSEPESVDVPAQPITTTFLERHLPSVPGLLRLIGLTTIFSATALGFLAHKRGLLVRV

Homo sapiens = species on record: Homo sapiens; assay: Selectivity index, ratio of IC50 for human recombinant MAOA to IC50 for human recombinant MAOB
[3] = molecular target: T2, Amine oxidase [flavin-containing] B; assay: Reversible inhibition of human recombinant MAOB using kynuramine as substrate assessed as residual activity at 100 times IC50 preincubated for 30 mins followed by 100 fold dilution measured after 20 mins by fluorescence spectrophotometry relative to control
Method in brief: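 MAO-B was preincubated with inhibitor at 10× and 100× IC50 for 30 min, then diluted to 0.1× and 1× IC50. Residual activity was measured by fluorometry of 4-hydroxyquinoline from kynuramine and expressed as % of control. Irreversible reference inhibitor was at 10× IC50, diluted to 0.1× IC50.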

SMILES: O=C1NC(=O)c2cc(Sc3ccccc3)ccc21
IC50 [1]: 8030 nM | IC50 [2]: 986 nM | Ratio IC50 (Homo sapiens): 8.1

SMILES: O=C1NC(=O)c2cc(SC3CCCCC3)ccc21
IC50 [1]: 1030 nM | IC50 [2]: 179 nM | Ratio IC50 (Homo sapiens): 5.8

SMILES: O=C1NC(=O)c2cc(SCc3ccccc3)ccc21
Activity [3]: 28% | IC50 [1]: 1920 nM | IC50 [2]: 4.5 nM | Ratio IC50 (Homo sapiens): 427

SMILES: O=C1NC(=O)c2cc(SCCc3ccccc3)ccc21
IC50 [1]: 2270 nM | IC50 [2]: 30 nM | Ratio IC50 (Homo sapiens): 76

SMILES: O=C1NC(=O)c2cc(Sc3ccc(Cl)cc3)ccc21
IC50 [1]: 1680 nM | IC50 [2]: 457 nM | Ratio IC50 (Homo sapiens): 3.7

SMILES: COc1ccc(CSc2ccc3c(c2)C(=O)NC3=O)cc1
IC50 [1]: 1630 nM | IC50 [2]: 20 nM | Ratio IC50 (Homo sapiens): 82

The remaining compounds from weak to strong by IC50 [1], led by results:

IC50 [1]: 1010 nM | IC50 [2]: 364 nM | Ratio IC50 (Homo sapiens): 2.8
SMILES: O=C1NC(=O)c2cc(Sc3ccc(Br)cc3)ccc21

IC50 [1]: 958 nM | IC50 [2]: 6.8 nM | Ratio IC50 (Homo sapiens): 141
SMILES: O=C1NC(=O)c2cc(SCc3ccc(F)cc3)ccc21

IC50 [1]: 506 nM | IC50 [2]: 5.6 nM | Ratio IC50 (Homo sapiens): 90
SMILES: O=C1NC(=O)c2cc(SCc3ccc(Cl)cc3)ccc21

IC50 [1]: 380 nM | IC50 [2]: 15 nM | Ratio IC50 (Homo sapiens): 26
SMILES: CC(C)CCSc1ccc2c(c1)C(=O)NC2=O

IC50 [1]: 273 nM | IC50 [2]: 7.4 nM | Ratio IC50 (Homo sapiens): 37
SMILES: O=C1NC(=O)c2cc(SCc3ccc(Br)cc3)ccc21
